Measurements reported in ChEMBL document CHEMBL4393722, “Development of the "hidden" multifunctional agents for Alzheimer's disease” (Eur J Med Chem, 2019).
Calls of active or inactive are those of the source. The calls are words filed in the database; no cut-off is given here.

Experiments:
[1] = Metal chelating activity assessed as compound-Fe2+ complex formation at 25 uM incubated for 5 mins in presence of 25 uM FeSO4 by UV-visible spectrophotometry
[2] = Metal chelating activity assessed as compound-Cu2+ complex formation by measuring decrease in absorption with spectral shift to red end at 25 uM incubated for 5 mins in presence of 25 uM CuCl2 by UV-visible spectrophotometry
[3] = target: Amyloid-beta precursor protein (Homo sapiens) (UniProt P05067); test: Inhibition of HFIP-pretreated amyloid beta (1 to 42) (unknown origin) self-aggregation at 20 uM after 24 hrs by thioflavin-T fluorescence assay relative to control
Sequence of Amyloid-beta precursor protein (Homo sapiens) (P05067 whole entry): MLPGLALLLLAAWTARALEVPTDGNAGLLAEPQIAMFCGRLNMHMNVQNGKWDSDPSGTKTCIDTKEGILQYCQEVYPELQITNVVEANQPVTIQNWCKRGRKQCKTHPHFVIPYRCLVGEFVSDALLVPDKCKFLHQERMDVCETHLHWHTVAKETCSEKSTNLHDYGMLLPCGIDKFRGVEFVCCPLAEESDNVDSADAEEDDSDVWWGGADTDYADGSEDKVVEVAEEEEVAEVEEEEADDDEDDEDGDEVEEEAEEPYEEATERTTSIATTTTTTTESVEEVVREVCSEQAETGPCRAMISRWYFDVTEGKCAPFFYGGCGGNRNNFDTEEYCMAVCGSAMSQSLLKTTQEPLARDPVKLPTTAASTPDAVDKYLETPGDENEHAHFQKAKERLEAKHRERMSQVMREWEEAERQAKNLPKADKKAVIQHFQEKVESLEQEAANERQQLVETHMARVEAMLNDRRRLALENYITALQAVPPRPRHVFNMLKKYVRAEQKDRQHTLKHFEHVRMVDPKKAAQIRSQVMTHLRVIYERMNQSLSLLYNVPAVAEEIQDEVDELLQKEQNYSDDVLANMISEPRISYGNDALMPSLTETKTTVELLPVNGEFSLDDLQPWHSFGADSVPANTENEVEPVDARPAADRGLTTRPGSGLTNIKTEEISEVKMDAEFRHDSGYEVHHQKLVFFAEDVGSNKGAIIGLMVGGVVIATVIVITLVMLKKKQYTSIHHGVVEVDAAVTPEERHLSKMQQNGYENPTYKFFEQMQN

[4] = target: Amyloid-beta precursor protein (Homo sapiens) (UniProt P05067); test: Inhibition of HFIP-pretreated amyloid beta (1 to 42) (unknown origin) self-aggregation at 20 uM after 72 hrs by uranyl acetate staining based transmission electron microscopy
Procedure, shortened: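 Aβ1-42 was incubated alone or with compound for 72 h at 37 °C. Fibril formation was then examined by transmission electron microscopy, with curcumin as positive control.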

[5] = Stability of compound in human plasma measured up to 60 mins by HPLC analysis; assay type: ADME, cell-free; settings: 1 h
Procedure, shortened: (§1)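 The compound was incubated separately in human plasma, human liver microsomes, simulated gastric fluid and simulated intestinal fluid. Remaining compound was quantified by HPLC at 5, 15, 30, 45 and 60 min.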

[6] = Stability of compound in human liver microsomes measured up to 60 mins by HPLC analysis; assay type: ADME, Microsome; settings: 1 h; procedure, shortened: as §1
[7] = Stability of the compound in simulated gastric fluid measured up to 60 mins by HPLC analysis; assay type: ADME; settings: simulated gi fluid, 1 h; procedure, shortened: as §1
[8] = Stability of the compound in simulated intestinal fluid measured up to 60 mins by HPLC analysis; assay type: ADME; settings: simulated gi fluid, 1 h; procedure, shortened: as §1
[9] = Ratio of drug level in Sprague-Dawley rat brain to plasma at 25 mg/kg, iv by HPLC analysis; assay type: ADME, organism-based; settings: read-out: BPR
Procedure, shortened: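 Male Sprague–Dawley rats received 25 mg/kg intravenously, with blood and brain sampled by microdialysis. The brain/plasma exposure ratio was calculated from AUC0–∞ measured in brain and plasma dialysates.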

[10] = AUC (0 to t) in Sprague-Dawley rat plasma at 25 mg/kg, iv by HPLC analysis; assay type: ADME, organism-based
Procedure, shortened: (§2)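 Male Sprague–Dawley rats were given a single intravenous dose of 25 mg/kg. Drug levels were followed by microdialysis of blood and brain, alongside plasma. AUC0–t, AUC0–∞, MRT and CLz were derived from the concentration–time curves, n=6, reported as mean ± SD.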

[11] = AUC (0 to infinity) in Sprague-Dawley rat plasma at 25 mg/kg, iv by HPLC analysis; assay type: ADME, organism-based; design: dose 25 mg/kg, time infinity, route intravenous; procedure, shortened: as §2
[12] = MRT in Sprague-Dawley rat plasma at 25 mg/kg, iv by HPLC analysis; assay type: ADME, organism-based; procedure, shortened: as §2
[13] = Apparent clearance in Sprague-Dawley rat plasma at 25 mg/kg, iv by HPLC analysis; assay type: ADME, organism-based; settings: read-out: CL(app); procedure, shortened: as §2
[14] = AUC (0 to t) in Sprague-Dawley rat blood dialysis at 25 mg/kg, iv by HPLC analysis; assay type: ADME, organism-based; settings: blood dialysate; procedure, shortened: as §2
[15] = AUC (0 to infinity) in Sprague-Dawley rat blood dialysis at 25 mg/kg, iv by HPLC analysis; assay type: ADME, organism-based; design: dose 25 mg/kg, route intravenous, time infinity; settings: blood dialysate; procedure, shortened: as §2
[16] = MRT in Sprague-Dawley rat blood dialysis at 25 mg/kg, iv by HPLC analysis; assay type: ADME, organism-based; settings: blood dialysate; procedure, shortened: as §2
[17] = Apparent clearance in Sprague-Dawley rat blood dialysis at 25 mg/kg, iv by HPLC analysis; assay type: ADME, organism-based; settings: blood dialysate, read-out: CL(app); procedure, shortened: as §2
[18] = AUC (0 to t) in Sprague-Dawley rat brain at 25 mg/kg, iv by HPLC analysis; assay type: ADME, organism-based; procedure, shortened: as §2
[19] = AUC (0 to infinity) in Sprague-Dawley rat brain at 25 mg/kg, iv by HPLC analysis; assay type: ADME, organism-based; design: dose 25 mg/kg, route intravenous, time infinity; procedure, shortened: as §2
[20] = MRT in Sprague-Dawley rat brain at 25 mg/kg, iv by HPLC analysis; assay type: ADME, organism-based; procedure, shortened: as §2
Mus musculus [21] = test: Cognition enhancement in scopolamine-induced amnesia mouse model assessed as escape latency at 25 mg/kg, iv administered once daily for 18 days measured after 50 mins at 5th day of training session by Morris water maze test (reference value: 63.2+/-21.1 secs); assay type: functional
Mus musculus [22] = test: Cognition enhancement in scopolamine-induced amnesia mouse model assessed as total swimming distance at 25 mg/kg, iv administered once daily for 18 days measured after 50 mins at 5th day of training session by Morris water maze test (reference value: 785+/-351 cm); assay type: functional
Mus musculus [23] = test: Cognition enhancement in aluminium trichloride-induced amnesia mouse model assessed as total swimming time at 8 mg/kg administered via gastric gavage for 30 days by SMG-2 programmable water maze test (reference value: 115 +/- 19 secs); assay type: functional
Mus musculus [24] = test: Cognition enhancement in aluminium trichloride-induced amnesia mouse model assessed as total swimming time at 0.5 mg/kg administered via gastric gavage for 30 days by SMG-2 programmable water maze test (reference value: 115 +/- 19 secs); assay type: functional
Mus musculus [25] = test: Cognition enhancement in aluminium trichloride-induced amnesia mouse model assessed as error times at 8 mg/kg administered via gastric gavage for 30 days by SMG-2 programmable water maze test (reference value: 20.7 +/- 4.8 secs); assay type: functional
Mus musculus [26] = test: Cognition enhancement in aluminium trichloride-induced amnesia mouse model assessed as error times at 2 mg/kg administered via gastric gavage for 30 days by SMG-2 programmable water maze test (reference value: 20.7 +/- 4.8 secs); assay type: functional
Mus musculus [27] = test: Cognition enhancement in aluminium trichloride-induced amnesia mouse model assessed as error times at 0.5 mg/kg administered via gastric gavage for 30 days by SMG-2 programmable water maze test (reference value: 20.7 +/- 4.8 secs); assay type: functional
Danio rerio [28] = species: Danio rerio; test: Cognition enhancement in aluminium chloride-induced Alzheimer's disease zebra fish model assessed as Dyskinesia recovery rate at 1 uM treated from 3 dpf to 5 dpf relative to control; assay type: functional
Procedure, shortened: (§3)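 Zebrafish larvae were exposed to 150 µM AlCl₃ from 3 to 5 dpf and co-treated with compound at 1, 5 or 25 µM over the same window, 30 fish per group. DRR and RE values were calculated from the average swimming speed of treated fish.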

Danio rerio [29] = species: Danio rerio; test: Cognition enhancement in aluminium chloride-induced Alzheimer's disease zebra fish model assessed as Dyskinesia recovery rate at 5 uM treated from 3 dpf to 5 dpf relative to control; assay type: functional; procedure, shortened: as §3
Danio rerio [30] = species: Danio rerio; test: Cognition enhancement in aluminium chloride-induced Alzheimer's disease zebra fish model assessed as Dyskinesia recovery rate at 25 uM treated from 3 dpf to 5 dpf relative to control; assay type: functional; procedure, shortened: as §3
Danio rerio [31] = species: Danio rerio; test: Cognition enhancement in aluminium chloride-induced Alzheimer's disease zebra fish model assessed as Response efficiency at 1 uM treated from 3 dpf to 5 dpf relative to control; assay type: functional; procedure, shortened: as §3
Danio rerio [32] = species: Danio rerio; test: Cognition enhancement in aluminium chloride-induced Alzheimer's disease zebra fish model assessed as Response efficiency at 5 uM treated from 3 dpf to 5 dpf relative to control; assay type: functional; procedure, shortened: as §3
Danio rerio [33] = species: Danio rerio; test: Cognition enhancement in aluminium chloride-induced Alzheimer's disease zebra fish model assessed as Response efficiency at 25 uM treated from 3 dpf to 5 dpf relative to control; assay type: functional; procedure, shortened: as §3
Danio rerio [34] = species: Danio rerio; test: Cognition enhancement in aluminium chloride-induced Alzheimer's disease zebra fish model assessed as Dyskinesia recovery rate treated from 3 dpf to 5 dpf; assay type: functional, organism-based; procedure, shortened: as §3
N2a = test: Cytotoxicity against mouse Neuro2a cells assessed as reduction in cell viability incubated for 24 hrs by MTT assay; assay type: cell-based
MCF7 = test: Cytotoxicity against human MCF7 cells assessed as reduction in cell viability incubated for 24 hrs by MTT assay; assay type: cell-based; settings: MCF7, 24 h
A549 = test: Cytotoxicity against human A549 cells assessed as reduction in cell viability incubated for 24 hrs by MTT assay; assay type: cell-based; settings: A549, 24 h
[35] = target: Voltage-gated inwardly rectifying potassium channel KCNH2 (Homo sapiens, UniProt Q12809); test: Inhibition of human ERG expressed in CHO cells incubated for 1 min at -80 mV holding potential by manual patch clamp assay; assay type: cell-based
Sequence of Voltage-gated inwardly rectifying potassium channel KCNH2 (Q12809 whole entry): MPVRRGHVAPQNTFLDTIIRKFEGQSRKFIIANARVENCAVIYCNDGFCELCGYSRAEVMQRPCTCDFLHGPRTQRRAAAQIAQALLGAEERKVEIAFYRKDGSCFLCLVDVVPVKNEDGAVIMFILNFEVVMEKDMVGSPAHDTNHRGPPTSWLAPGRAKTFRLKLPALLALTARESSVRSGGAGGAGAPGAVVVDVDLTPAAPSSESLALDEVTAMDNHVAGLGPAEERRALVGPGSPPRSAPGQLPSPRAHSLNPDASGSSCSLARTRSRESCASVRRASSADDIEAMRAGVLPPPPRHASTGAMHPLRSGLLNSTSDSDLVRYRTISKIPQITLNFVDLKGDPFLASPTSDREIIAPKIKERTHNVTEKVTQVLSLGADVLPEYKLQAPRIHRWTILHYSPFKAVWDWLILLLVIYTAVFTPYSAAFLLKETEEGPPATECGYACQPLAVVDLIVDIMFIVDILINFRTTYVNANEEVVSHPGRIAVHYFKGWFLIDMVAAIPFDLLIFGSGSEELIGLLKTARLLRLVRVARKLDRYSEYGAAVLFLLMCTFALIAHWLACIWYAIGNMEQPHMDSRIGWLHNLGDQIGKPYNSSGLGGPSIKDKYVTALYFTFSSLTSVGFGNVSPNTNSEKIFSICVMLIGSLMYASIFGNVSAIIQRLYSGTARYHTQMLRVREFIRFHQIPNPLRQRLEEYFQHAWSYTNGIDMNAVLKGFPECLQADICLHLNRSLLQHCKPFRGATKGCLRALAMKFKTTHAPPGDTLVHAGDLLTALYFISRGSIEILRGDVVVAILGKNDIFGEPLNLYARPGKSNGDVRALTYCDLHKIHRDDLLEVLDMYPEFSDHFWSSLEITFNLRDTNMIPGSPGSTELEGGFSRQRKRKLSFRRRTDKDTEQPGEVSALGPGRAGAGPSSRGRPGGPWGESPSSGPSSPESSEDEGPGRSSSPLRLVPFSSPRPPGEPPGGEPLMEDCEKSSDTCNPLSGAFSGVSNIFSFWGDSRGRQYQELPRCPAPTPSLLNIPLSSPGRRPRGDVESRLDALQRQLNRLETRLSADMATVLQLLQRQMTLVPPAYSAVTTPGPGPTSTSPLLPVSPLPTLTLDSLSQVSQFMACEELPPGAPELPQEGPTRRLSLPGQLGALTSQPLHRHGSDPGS

[36] = target: Amyloid-beta precursor protein (Homo sapiens) (UniProt P05067); test: Inhibition of HFIP-pretreated amyloid beta (1 to 42) (unknown origin) self-aggregation at 20 uM after 48 hrs by thioflavin-T fluorescence assay
[37] = target: Amyloid-beta precursor protein (Homo sapiens) (UniProt P05067); test: Inhibition of HFIP-pretreated amyloid beta (1 to 42) (unknown origin) self- aggregation at 20 uM after 72 hrs by thioflavin-T fluorescence assay relative to control
[38] = Metal chelating activity assessed as compound-Zn2+ complex formation at 25 uM incubated for 5 mins in presence of 25 uM ZnCl2 by UV-visible spectrophotometry
Danio rerio [39] = species: Danio rerio; test: Cognition enhancement in aluminium chloride-induced Alzheimer's disease zebra fish model assessed as Dyskinesia recovery rate at 10 uM treated from 3 dpf to 5 dpf relative to control; assay type: functional
Procedure, shortened: (§4)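 Zebrafish larvae were exposed to 150 µM AlCl₃ from 3 to 5 dpf, with the test drug co-administered over the same 3–5 dpf window. There were 30 fish per group. Dyskinesia recovery rate (DRR) and response efficiency (RE) were both calculated from the average swimming speed of drug-treated fish, with p values reported.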

Danio rerio [40] = species: Danio rerio; test: Cognition enhancement in aluminium chloride-induced Alzheimer's disease zebra fish model assessed as Dyskinesia recovery rate at 50 uM treated from 3 dpf to 5 dpf relative to control; assay type: functional; procedure, shortened: as §4
Danio rerio [41] = species: Danio rerio; test: Cognition enhancement in aluminium chloride-induced Alzheimer's disease zebra fish model assessed as Dyskinesia recovery rate at 250 uM treated from 3 dpf to 5 dpf relative to control; assay type: functional; procedure, shortened: as §4
Danio rerio [42] = species: Danio rerio; test: Cognition enhancement in aluminium chloride-induced Alzheimer's disease zebra fish model assessed as Response efficiency at 10 uM treated from 3 dpf to 5 dpf relative to control; assay type: functional; procedure, shortened: as §4
Danio rerio [43] = species: Danio rerio; test: Cognition enhancement in aluminium chloride-induced Alzheimer's disease zebra fish model assessed as Response efficiency at 50 uM treated from 3 dpf to 5 dpf relative to control; assay type: functional; procedure, shortened: as §4
Danio rerio [44] = species: Danio rerio; test: Cognition enhancement in aluminium chloride-induced Alzheimer's disease zebra fish model assessed as Response efficiency at 250 uM treated from 3 dpf to 5 dpf relative to control; assay type: functional; procedure, shortened: as §4
Mus musculus [45] = test: Cognition enhancement in aluminium trichloride-induced amnesia mouse model assessed as error times at 2 mg/kg administered via gastric gavage for 30 days by SMG-2 programmable water maze test; assay type: functional, organism-based
Mus musculus [46] = test: Cognition enhancement in aluminium trichloride-induced amnesia mouse model assessed as total swimming time at 2 mg/kg administered via gastric gavage for 30 days by SMG-2 programmable water maze test; assay type: functional, organism-based

In the case of `CCN(C)C(=O)Oc1cc(C(C)N(C)C)cc2cccnc12` (stereo not drawn), the Activity [1] is reported as “inactive”, the Activity [2] is reported as “inactive” and the inhibition [3] is reported as 31.3%. The inhibition [4] was “Active”, the Stability [5] was “Stable” and the Stability [6] was “Stable”. For the same compound, the Stability [7] was “Stable”, the Stability [8] was “Stable” and the Kp [9] was 0.524. For the same compound, the AUC(0-t) [10] was 7410 ng·h/mL, the AUC(0-inf) [11] was 7460 ng·h/mL and the MRT [12] was 1.53 h. For the same compound, the clearance [13] was 62 mL/min/kg, the AUC(0-t) [14] was 2430 ng·h/mL and the AUC(0-inf) [15] was 2450 ng·h/mL. For the same compound, the MRT [16] was 1.16 h, the clearance [17] was 190 mL/min/kg and the AUC(0-t) [18] was 1260 ng·h/mL. The AUC(0-inf) [19] was 1270 ng·h/mL, the MRT [20] was 0.947 h and the Time (Mus musculus [21]) was 43.8 s. The Activity (Mus musculus [22]) was 520 cm, the Time (Mus musculus [23]) was 79 s and the Time (Mus musculus [24]) was 73 s. It also gave a Time (Mus musculus [25]) of 16.8 s, a Time (Mus musculus [26]) of 18.1 s and a Time (Mus musculus [27]) of 15.1 s. The Activity (Danio rerio [28]) was 70.8%, the Activity (Danio rerio [29]) was 99.3% and the Activity (Danio rerio [30]) was 121%. The Activity (Danio rerio [31]) was 112.4%, the Activity (Danio rerio [32]) was 161.4% and the Activity (Danio rerio [33]) was 70.2%. The Activity (Danio rerio [34]) was “Dose-dependent effect”, the IC50 (N2a) was over 20 µM and the IC50 (MCF7) was over 20 µM. It also gave an IC50 (A549) of over 20 µM, an IC50 [35] of over 30 µM and an inhibition [36] of 55.9%. It also gave an inhibition [37] of 66.1%.

With `CC(c1cc(O)c2ncccc2c1)N(C)C` (stereo not drawn) the Activity [1] was “Active”, the Activity [2] was “Active” and the Activity [38] was “Active”. The inhibition [4] was “Active” and the inhibition [36] was 44%.

For `CCN(C)C(=O)Oc1cccc([C@H](C)N(C)C)c1` [RIVASTIGMINE], the Activity (Danio rerio [39]) was 53.4%, the Activity (Danio rerio [40]) was 64% and the Activity (Danio rerio [41]) was 58.6%. The Activity (Danio rerio [42]) was 126.3%, the Activity (Danio rerio [43]) was 86.6% and the Activity (Danio rerio [44]) was 175.1%. The Activity (Mus musculus [45]) was “inactive” and the Activity (Mus musculus [46]) was “inactive”.
